Experiment [1] has as its target Cannabinoid receptor 1 (Homo sapiens) (UniProt P21554). The experiment can be described thus: Displacement of [3H]SR141716A from human CB1 expressed in CHO cells at 10 uM. It is filed as cell-based. The method in brief: (§1)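 Membranes from CHO cells expressing hCB1 or hCB2 (40 µg per tube). Radioligand was 1 nM [3H]-SR141716A for CB1 or 1 nM [3H]-CP-55,940 for CB2. Competitor at 10 µM; nonspecific binding defined with 10 µM HU-210. Incubation 1 h at 30 °C in 50 mM Tris-HCl, 3 mM MgCl2, 1 mM EDTA, 0.5% BSA, pH 7.4. Filtered on PEI-treated GF/B and counted. Result is % displacement, ≥3 runs in duplicate, mean ± SEM.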

Experiment [2] deals with Cannabinoid receptor 2 (Homo sapiens) (UniProt P34972). The experiment can be described thus: Displacement of [3H]CP-55940 from human CB2 expressed in CHO cells at 10 uM. It is filed as cell-based. The essentials: as §1
The target in experiment [3] is T1, Fatty-acid amide hydrolase 1 (Rattus norvegicus, UniProt P97612).
T1 sequence (P97612 whole entry): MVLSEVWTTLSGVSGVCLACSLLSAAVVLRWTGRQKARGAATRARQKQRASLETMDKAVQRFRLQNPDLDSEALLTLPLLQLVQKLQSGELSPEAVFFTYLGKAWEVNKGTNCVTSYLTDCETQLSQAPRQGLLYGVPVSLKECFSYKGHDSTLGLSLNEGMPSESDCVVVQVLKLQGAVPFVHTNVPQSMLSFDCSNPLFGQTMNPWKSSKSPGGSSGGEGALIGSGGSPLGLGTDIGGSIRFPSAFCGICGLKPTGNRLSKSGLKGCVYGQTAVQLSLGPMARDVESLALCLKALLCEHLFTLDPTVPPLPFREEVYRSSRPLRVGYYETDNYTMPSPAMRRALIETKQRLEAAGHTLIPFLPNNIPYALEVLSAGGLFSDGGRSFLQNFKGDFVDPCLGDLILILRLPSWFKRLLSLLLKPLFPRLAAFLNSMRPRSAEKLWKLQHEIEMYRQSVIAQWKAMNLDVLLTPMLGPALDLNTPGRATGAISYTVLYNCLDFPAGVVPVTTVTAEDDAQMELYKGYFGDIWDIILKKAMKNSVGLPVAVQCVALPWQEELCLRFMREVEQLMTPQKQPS
The experiment can be described thus: Inhibitory activity against FAAH in Wistar rat brain homogenate at pH 9.0. It counts as tissue-based. The essentials: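 Enzyme from male Wistar rat (250-300 g) brain membranes, washed by 36 000g spins and kept at -80 °C. Anandamide hydrolysis at pH 9.0 in 10 mM Tris-HCl, 1 mM EDTA, 0.1% BSA, 37 °C for 10 min. Stopped with cold chloroform/methanol, then the methanol/buffer phase was counted for radioactivity. Inhibition curves run ≥3 times in duplicate; IC50 by nonlinear regression, given as pI50 ± SEM.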

The target in experiment [4] is T2, Fatty-acid amide hydrolase 1 (Rattus norvegicus) (UniProt P97612).
T2 sequence (whole entry): T1 sequence (P97612 whole entry)
The experiment can be described thus: Inhibitory activity against FAAH in rat brain homogenate at 100 uM. It is filed as tissue-based. As to conditions: wistar. The essentials: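 Rat brain membrane homogenate hydrolysing anandamide in 10 mM Tris-HCl, 1 mM EDTA, 0.1% BSA, pH 7.6, at 37 °C for 10 min. Reaction quenched with cold chloroform/methanol; radioactivity counted in the aqueous methanol phase. Compound tested at 100 µM; percent inhibition of FAAH activity reported.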

SMILES strings stand for the structures.

Sequence of Cannabinoid receptor 1 (Homo sapiens) (P21554 whole entry): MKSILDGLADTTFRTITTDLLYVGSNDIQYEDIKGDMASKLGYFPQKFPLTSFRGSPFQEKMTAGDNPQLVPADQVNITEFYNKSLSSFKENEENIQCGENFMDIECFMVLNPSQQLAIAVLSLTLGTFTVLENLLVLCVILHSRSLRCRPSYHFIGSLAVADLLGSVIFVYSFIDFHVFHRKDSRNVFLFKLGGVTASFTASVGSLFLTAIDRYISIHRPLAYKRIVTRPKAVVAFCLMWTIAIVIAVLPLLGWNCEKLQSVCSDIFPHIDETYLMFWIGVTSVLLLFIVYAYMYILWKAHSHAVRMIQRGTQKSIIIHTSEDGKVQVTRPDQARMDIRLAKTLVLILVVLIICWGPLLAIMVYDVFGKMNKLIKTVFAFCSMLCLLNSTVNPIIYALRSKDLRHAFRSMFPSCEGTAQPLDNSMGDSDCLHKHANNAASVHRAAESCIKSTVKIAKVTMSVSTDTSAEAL
Sequence of Cannabinoid receptor 2 (Homo sapiens) (P34972 whole entry): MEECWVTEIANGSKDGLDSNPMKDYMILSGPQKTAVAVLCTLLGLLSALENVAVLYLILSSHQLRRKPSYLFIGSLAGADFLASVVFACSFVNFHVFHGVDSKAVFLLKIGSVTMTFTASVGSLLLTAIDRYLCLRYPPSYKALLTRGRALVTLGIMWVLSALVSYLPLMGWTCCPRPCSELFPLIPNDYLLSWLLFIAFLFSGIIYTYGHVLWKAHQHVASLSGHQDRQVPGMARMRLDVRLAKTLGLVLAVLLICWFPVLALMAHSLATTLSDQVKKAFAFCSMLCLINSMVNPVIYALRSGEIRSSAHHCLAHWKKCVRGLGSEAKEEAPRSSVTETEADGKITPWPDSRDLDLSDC

As for `CCCCCCCCCCCCCCN1C(=O)C(c2ccccc2)(c2ccccc2)NC1=S`, the values for the Activity in experiment [1] and in experiment [2] were under 10% and under 20%, respectively. In addition, the concentration for half-maximal inhibition (IC50) in experiment [3] is 0.891 µM.
Taken in the same sequence, the figures for `CCCCCCN1C(=O)NC(c2ccccc2)(c2ccccc2)C1=O` were 29.9%, under 20% and 10 µM.
Consider `CCCCN1C(=O)CNC1=O`, for which the Activity in experiment [1] and in experiment [2] was under 20% throughout. Further, the Inhibition in experiment [4] is under 10%.
Turning to `O=C1CNC(=O)N1c1ccccc1`, the Activity in experiment [1] and in experiment [2] was under 20% in each case. The molecule also displayed an Inhibition in experiment [4] of 23%.
As for `CCCCCCCCCCCCCCN1C(=O)NC(c2ccccc2)(c2ccccc2)C1=O`, the Activity in experiment [1] and in experiment [2] was under 20% in each case.
Consider `O=C1CNC(=S)N1c1ccccc1`, for which the Activity in experiment [1] and in experiment [2] was under 20% throughout. Moreover, the Inhibition in experiment [4] was 25%.
On to `O=C1NC(c2ccccc2)C(=O)N1c1ccccc1` (stereo unspecified), for which the Activity in experiment [1] and in experiment [2] was under 20% throughout.
Turning to `CCCCN1C(=O)CNC1=S`, the Activity in experiment [1] and in experiment [2] was under 20% throughout. Besides, the Inhibition in experiment [4] was under 10%.
Consider `O=C1NC(c2ccc(Cl)cc2)(c2ccc(Cl)cc2)C(=O)N1Cc1ccccc1`, for which the Activity in experiment [1] was 72.2%; in experiment [2] it was under 20%.
Turning to `CCCCCCCCN1C(=O)NC(c2ccc(Br)cc2)(c2ccc(Br)cc2)C1=O`, the Activity in experiment [1] was 45.1%; in experiment [2], 21.1%.
For `CCCCCCCCN1C(=O)NC(c2ccc(F)cc2)(c2ccc(F)cc2)C1=O`, the Activity in experiment [1] is 40.1%; in experiment [2], under 20%.
Turning to `CCN1C(=O)NC(c2ccccc2)(c2ccccc2)C1=O`, the Activity in experiment [1] and in experiment [2] was under 20% in each case.
Consider `CCCCCCCCN1C(=O)C(c2ccc(Br)cc2)(c2ccc(Br)cc2)NC1=S`, for which the values for the Activity in experiment [1] and in experiment [2] were 23.4% and under 20%, respectively.
Regarding `O=C1NC(=S)N(c2ccccc2)C1c1ccccc1` (stereo unspecified), the Activity in experiment [1] and in experiment [2] was under 20% in each case.
With `CCCCCN1C(=O)NC(c2ccccc2)(c2ccccc2)C1=O`, the results for the Activity in experiment [1] and in experiment [2] were 21.3% and under 20%, respectively.
For `CCCCCCCCCCN1C(=O)NC(c2ccccc2)(c2ccccc2)C1=O`, the Activity in experiment [1] and in experiment [2] was under 20% in each case.
`CCCCCCCN1C(=O)C(c2ccc(Cl)cc2)(c2ccc(Cl)cc2)NC1=S`: the figures for the Activity in experiment [1] and in experiment [2] were 67.8% and under 20%, respectively.
With `O=C1N(Cc2ccccc2)C(=S)NC1(c1ccccc1)c1ccccc1`, the Activity in experiment [1] is 44.7%; in experiment [2], under 20%.
Turning to `CCCCCCCN1C(=O)NC(c2ccc(Cl)cc2)(c2ccc(Cl)cc2)C1=O`, the results for the Activity in experiment [1] and in experiment [2] were 42.7% and under 20%, respectively.
Taken in the same sequence, the figures for `CCCCCCCCN1C(=O)NC(c2ccc(OC)cc2)(c2ccc(OC)cc2)C1=O` were 31.2% and under 20%.
Turning to `CCN1C(=O)C(c2ccccc2)(c2ccccc2)NC1=S`, the Activity was 40% in experiment [1] and under 10% in experiment [2].
As to `CCCCCN1C(=O)C(c2ccccc2)(c2ccccc2)NC1=S`, the Activity in experiment [1] was 27.6%; in experiment [2] it was under 20%.
Take `CCCCN1C(=O)C(c2ccc(Br)cc2)(c2ccc(Br)cc2)NC1=S`: the Activity is 73.8% in experiment [1] and under 20% in experiment [2].
Consider `CCCCCCCCN1C(=O)C(c2ccccc2)(c2ccccc2)NC1=S`, for which the Activity was 38.8% in experiment [1] and under 20% in experiment [2].
For the molecule `CCCCCCCN1C(=O)NC(c2ccccc2)(c2ccccc2)C1=O`, the Activity in experiment [1] is 23.4%; in experiment [2], under 20%. This molecule had an IC50 in experiment [3] of 8.32 µM.
With `CCCCCCCCCCN1C(=O)C(c2ccccc2)(c2ccccc2)NC1=S`, the Activity in experiment [1] was under 10%; in experiment [2] it was under 20%. For the same molecule, inhibition in experiment [3] was half-maximal at 1.35 µM (IC50).
For `CCCCCCCCCCCCCCCCN1C(=O)C(c2ccccc2)(c2ccccc2)NC1=S`, the Activity in experiment [1] and in experiment [2] was under 10% throughout.
`O=C1NC(c2ccccc2)(c2ccccc2)C(=O)N1CCc1ccccc1`: the Activity in experiment [1] and in experiment [2] was under 20% throughout.
For the molecule `CCCCN1C(=O)NC(c2ccccc2)(c2ccccc2)C1=O`, the Activity in experiment [1] and in experiment [2] was under 20% each time.

The values are drawn from ChEMBL document CHEMBL1148583, “Substituted 2-thioxoimidazolidin-4-ones and imidazolidine-2,4-diones as fatty acid amide hydrolase inhibitors templates” (J Med Chem, 2006).
